LGR2 inh: inhibitors of bursicon-induced Drosophila LGR2 receptor cAMP signaling; HEK293 LGR2, CRE-luciferase, bursicon-stimulated, 4 h; inhibition, % at 9.99 µM; actives 0.35% (n = 380,000); AID 720647;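 active = drop in luminescence signal, shown as inhibition above about 50% in the replicate tests, limit read from the data, passing the limit was not always enough; inconclusive = probably only some replicates passing the limit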;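 also: agonist challenge used bursicon conditioned medium at about half maximal strength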
rRNA inh HTS: selective bacterial rRNA inhibition in E. coli; E. coli WT GFP vs humanized-ribosome RFP mutants, fluorescence, 24 h; stronger effect = lower value; DMSO median 0, no signal -100; GFP signal change (wild-type ribosome), % (concentration not given with the values); actives 1.6% (n = 350,000);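 active = significant combined selectivity score with lowered wild-type GFP, culture density cut under 30%, mutant RFP and density less affected; inactive = any of these conditions unmet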
EWS-Fli inh: EWS/Fli transcriptional activity inhibition; A673 NR0B1-luciferase reporter, viability-normalised; inhibition, % at 12.6 µM; actives 0.67% (n = 350,000); AID 651661;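 active = mean inhibition of at least 50% after viability correction, with every replicate also passing that limit; inconclusive = mean reaches 50% but only one of two replicates passes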;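 also: firefly luciferase signal divided by Alamar Blue viability fluorescence both relative to DMSO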
E-selectin induc: induces E-selectin expression in human endothelial cells | P16581 | HUVEC E-selectin immunofluorescence imaging; normalized: neutral wells 0, TNF-alpha wells 100 | activation, % at 7.58 µM | actives 0.37% (n = 260,000);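 active = mean E-selectin-positive cell signal at least 10% of the positive control, reached in at least 60% of replicates, without over 20% cell loss; inconclusive = no rule given, readout overlaps actives, possibly toxicity-flagged; inactive = the rest, including those meeting only one limit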
Target sequence (P16581 whole entry, looked up): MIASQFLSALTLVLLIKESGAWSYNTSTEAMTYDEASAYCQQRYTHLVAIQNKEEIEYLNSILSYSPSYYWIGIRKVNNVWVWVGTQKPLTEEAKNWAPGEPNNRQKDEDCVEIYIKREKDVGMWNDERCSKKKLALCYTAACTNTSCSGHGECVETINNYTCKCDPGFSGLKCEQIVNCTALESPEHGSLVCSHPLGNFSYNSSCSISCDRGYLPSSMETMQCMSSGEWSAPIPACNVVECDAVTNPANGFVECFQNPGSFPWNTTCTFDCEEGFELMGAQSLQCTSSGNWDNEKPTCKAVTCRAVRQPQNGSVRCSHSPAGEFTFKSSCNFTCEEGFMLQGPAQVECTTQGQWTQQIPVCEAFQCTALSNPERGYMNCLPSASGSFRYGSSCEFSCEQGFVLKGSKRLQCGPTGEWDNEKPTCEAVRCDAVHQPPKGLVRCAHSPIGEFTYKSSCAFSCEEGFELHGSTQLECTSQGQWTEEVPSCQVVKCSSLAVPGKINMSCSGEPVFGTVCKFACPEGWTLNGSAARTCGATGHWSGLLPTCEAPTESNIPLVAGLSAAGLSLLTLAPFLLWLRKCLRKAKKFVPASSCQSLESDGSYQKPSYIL
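Material: HUVEC primary endothelial cells; Amount: 3,000 cells per well; Dosing: single concentration; Medium: EGM-2 growth medium on 0.1% gelatin-coated wells; Read-out basis: percent E-selectin-positive cells; Signal: immunofluorescence imaging; Control set: TNF-alpha, DMSO.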
AID977621: wild-type E. coli growth inhibition versus H69 humanized strain – H69 mutant RFP, wild-type GFP, cherry-pick, dose response; shares compounds with rRNA inh HTS; fluorescence, 24 h; activity change, negative = inhibition at 50 µM; 1,900 tested, under 10 active; AID 977621;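 active = Wild-type ribosome reporter drop at least double the humanized mutant ribosome reporter drop, growth loss under a set limit; inconclusive = no clear call, values can overlap the other calls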;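 also: wild-type GFP and H69 mutant RFP strains grown together 50/50 in each well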
AID977628: E. coli growth inhibition, wild-type GFP versus h24 humanized RFP strain, dose response, h24 mutant RFP vs wild-type GFP, cherry-pick | shares compounds with rRNA inh HTS | 1,900 tested, under 10 active | E. coli WT GFP strain growth, fluorescence, 24 h | activity change, negative = inhibition at 50 µM;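 active = compound lowering the normal-ribosome reporter at least twice as much as the humanized-ribosome reporter, growth loss under a set limit; inconclusive = no clear call, values can overlap the other calls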;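 also: wild-type GFP and h24 humanized RFP strains co-cultured 1 to 1 per well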
Numbers without * were called inactive; ? = inconclusive; . = no result shown; ! = a repeat was not active. In the library only some 2.4% were active in any assay of this set; here they are far more common.

SMILES	LGR2 inh	rRNA inh HTS	EWS-Fli inh	E-selectin induc	AID977621	AID977628
CC(C)(C)C1CCC(OCC(O)CN2CCN(Cc3ccccc3)CC2)CC1 (stereo not given)	6	-26	10	.	.	.
C[C@H](CO)N1C[C@H](C)[C@@H](CN(C)Cc2ccncc2)Oc2ccc(NC(=O)CCC(F)(F)F)cc2CC1=O	7	0	.	-5	.	.
CC(=O)N1c2c(cc(Br)cc2S(=O)(=O)N2CCCCC2)CC1C (stereo not given)	-7	-19*	5	0	.	-6.5
Cc1cc(OC(C)C(=O)NCC(O)c2ccccc2)c2c(C)c(C)c(=O)oc2c1 (stereo not given)	-1	-2	-1	1	.	.
C[C@@H]1CCCCO[C@@H](CN(C)Cc2ccc(Cl)c(Cl)c2)[C@H](C)CN([C@@H](C)CO)C(=O)c2cc(NC(=O)Nc3ccc(F)cc3)ccc2O1	19	5	9	0	.	.
CC(C)(C)[S@](=O)N1Cc2cc(C(=O)N[C@@H]3CCN(Cc4ccccc4)C3)nc(-c3cccc(-c4cccnc4)c3)c2[C@@H]1CCO	-7	0	11	0	.	.
CC(=O)Nc1ccc(Nc2nc(C)c([N+](=O)[O-])c(N(C)c3ccccc3)n2)cc1	33	-44*	23	4	?	?
NS(=O)(=O)c1cccc(NC(=O)COc2ncnc3c2cnn3-c2ccccc2)c1	2	-20*	9	-1	?	.
COc1cccc(-c2ccc3c(c2)[C@@H]2[C@@H](CCN2C(=O)NC2CCCCC2)[C@H](CO)N3C)c1	-5	-1	5	0	.	.
CCC(=O)N1CCC2(CC1)CN(Cc1ccc3c(c1)OCO3)[C@H](CO)c1c2c2ccc(OC)cc2n1C	-18	-7	-13	0	.	.
O=C(NCCc1ccc(C(F)(F)F)cc1)C1CCC(=O)N(CCc2cccc(F)c2)C1 (stereo not given)	-10	-13	-18	-2	.	.
OC[C@H]1[C@@H](c2ccccc2)C2(CN(Cc3ccccc3)C2)N1Cc1ccncc1	9	2	.	0	.	.
C[C@@H]1CN([C@H](C)CO)C(=O)c2c(c3ccccc3n2C)-c2ccccc2CO[C@@H]1CN(C)C(=O)CCN(C)C	5	-19*!	3	-5	.	-3.8
COc1ccc(-c2cnc3c(c2)C(=O)N([C@H](C)CO)C[C@H](C)[C@H](CN(C)S(=O)(=O)c2cn(C)cn2)O3)cc1	7	5	-21	0	.	.
O=C(C[C@H]1CC[C@@H](NS(=O)(=O)c2ccccc2F)[C@H](CO)O1)NCCCN1CCOCC1	8	4	5	1	.	.
CN(C)CC(=O)Nc1ccc2c(c1)[C@H]1C[C@@H](CC(=O)NC3CCCC3)O[C@H](CO)[C@H]1O2	-3	2	3	0	.	.
COc1ccc(CN2CCC3CC2c2cc(Cl)ccc23)cc1 (stereo not given)	10	-21*	2	.	?	?
O=C(O)CSc1nc2ccccc2n1C1CCCCC1	-9	-22*	7	1	-9.2	.
O=C(NCc1ccco1)c1ccc2ccccc2n1	-40	-14*	-3	-1	-15	?
CCOC(=O)c1c(CN2CCN(C)CC2)n(-c2ccccc2)c2cc(Br)c(O)cc12	2	4	19	2	.	.
COc1ccc(OC)c(CN2CCCC(C(=O)c3ccccc3SC)C2)c1 (stereo not given)	6	-18*	21	.	.	?
COc1ccc(CNC(=O)c2nc(S(=O)(=O)Cc3ccccc3)ncc2Cl)cc1	-1	-16*	.	0	-2.7	-4.8
CC(NC(=O)C12CC3CC(C)(CC(C)(C3)C1)C2)c1ccncc1 (stereo not given)	9	-24*	-8	.	-20	-7.7
O=C(Cc1ccccn1)NCC[C@H]1CC[C@@H](NS(=O)(=O)c2ccc(Cl)cc2)[C@@H](CO)O1	-9	0	-3	0	.	.
CCOc1ccc2nc(NC(=O)CSc3nc(SC)ns3)sc2c1	-53	-24*	-16	.	-8.9	.
SMILES	LGR2 inh	rRNA inh HTS	EWS-Fli inh	E-selectin induc	AID977621	AID977628
O=C(C[C@@H]1C[C@H]2c3cc(NC(=O)NC4CCCCC4)ccc3O[C@H]2[C@@H](CO)O1)NC1CCCC1	.	5	.	.	.	.
CC(=O)Oc1ccc(N(C(C)=O)S(=O)(=O)c2ccc(C)cc2)c2ccccc12	.	-25*	0	0	-15	.
Cc1cccc(OCc2nnc(SCC(=O)Nc3ncc(C)s3)o2)c1	-8	-34*	0	5	.	-7.7
O=C(Nc1ccc2c(c1)OCCO2)C1c2ccccc2OCC(=O)N1Cc1ccc2c(c1)OCO2 (stereo not given)	-18	-12	-21	0	.	.
O=C(c1ccco1)N1CCN(c2ncnc3c2nnn3Cc2ccccc2Cl)CC1	-10	-28	.	.	.	.
O=C(Cc1ccccc1)NNC(=S)Nc1ccccc1	3	-3	-21	.	.	.
Cc1ccc(NC(=O)C2CCN(S(=O)(=O)c3ccc4c(c3)NC(=O)CO4)CC2)cc1	12	-18*	.	.	.	-17
CCn1cc(Cl)c(C(=O)Nc2cccc(C(F)(F)F)c2)n1	-18	-23*	-30	10	-16	.
Cc1ccc(-c2n[nH]c(S(C)(=O)=O)c2C#N)cc1	-11	-21*	-5	-2	-20	?
C[C@@H]1CN([C@H](C)CO)C(=O)c2cc(C#C[C@@H](C)O)cnc2O[C@@H]1CN(C)C(=O)Nc1ccc(F)cc1	-29	4	2	0	.	.
O=C1CSC(c2cccnc2)N1Cc1ccc(Cl)c(Cl)c1 (stereo not given)	0	-35*	4	.	.	-4.8
CCc1ccc(C(=O)Nc2cccnc2Oc2ccc(Cl)cc2)cc1	-20	-21*	-24	?	-8.2	.
COc1cccc(-c2cnc3c(c2)C(=O)N([C@H](C)CO)C[C@@H](C)[C@@H](CN(C)CC2CC2)O3)c1	-9	.	-9	0	.	.
NS(=O)(=O)c1cc(C(=O)OCC(=O)Nc2ccccc2[N+](=O)[O-])ccc1Cl	-6	-20*	5	0	.	-11
O=C(Nc1ccccc1)N1CCCCN2[C@@H](CO)[C@H](c3ccc(Br)cc3)[C@@H]2C1	-2	-23*	15	-1	.	?
CC(C)CN(C(=O)c1ccco1)c1nc2ccccc2s1	-18	-19*	-30	0	.	?
COc1ccc(Cn2c(-c3ccc(OC)cc3)nc3ccccc32)cc1	-11	7	5	.	.	.
O=C(Nc1ccccc1)C1Cc2c(-c3cccc(F)c3)ccnc2O1 (stereo not given)	-22	4	-8	0	.	.
CC(C)(C)c1ccc(N2C(=O)CSC2c2cccnc2)cc1 (stereo not given)	2	-19*	11	.	-10	.
